Data reported in ChEMBL document CHEMBL3286099, “Synthesized quercetin derivatives stimulate melanogenesis in B16 melanoma cells by influencing the expression of melanin biosynthesis proteins MITF and p38 MAPK” (Bioorg Med Chem, 2014).
The source made the active and inactive calls. The calls are words filed in the database; no cut-off is given here.

What was measured:
B16-F0 [1] = assay: Induction of melanogenesis-stimulating activity in mouse B16F0 cells assessed as increase in p-p38 MAPK level at 3.1 to 12.5 uM after 72 hrs by Western blotting analysis; type: functional, cell-based
Outline: (§1)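 B16 cells were treated for 72 h at 0–12.5 µM and lysed in RIPA with protease inhibitors (0 °C, 30 min). Lanes held 10 µg protein on 10% SDS–PAGE, transferred to PVDF and blocked with 2% BSA/TBST at 4 °C overnight. Primaries ran 2 h: MITF 1:1000, tyrosinase, TRP-1 and p-p38 1:200, TRP-2 and p38 1:100. HRP secondary was 1:5000 for 2 h, with ECL densitometry. GAPDH blotted; three independent experiments.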

[2] = Cytotoxicity against mouse B16F0 cells assessed as cell viability at 12.5 uM after 72 hrs by MTT assay; type: cell-based; details: read-out: Activity
Outline: (§2)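 B16-F0 cells were seeded at 5.0 × 10⁴ cells/well and allowed to adhere for 24 h at 37 °C. They were exposed for 72 h to compound at 200–10 µM or 50–6.25 µM, depending on compound series. MTT (5 mg/mL stock in PBS) was added for 4 h at 37 °C in 5% CO₂, then dissolved in isopropanol/0.04 N HCl and read at 590 nm. Viability is % of DMSO control; experiments were done twice.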

[3] = Cytotoxicity against mouse B16F0 cells assessed as cell viability at 25 uM after 72 hrs by MTT assay; type: cell-based; details: read-out: Activity; outline: as §2
B16-F0 [4] = assay: Extracellular melanogenesis-stimulating activity in mouse B16F0 cells at 12.5 uM after 72 hrs by spectrophotometry relative to control; type: functional
Outline: (§3)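 B16-F0 cells in DMEM with 10% FBS were seeded at 5.0 × 10⁴ cells/well and adhered for 24 h. They were treated for 72 h at 200–10 µM or 50–6.25 µM, depending on compound series. Absorbance of the collected culture medium at 510 nm gave extracellular melanin, expressed as % of DMSO-treated control. Experiments were done twice.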

B16-F0 [5] = assay: Intracellular melanogenesis-stimulating activity in mouse B16F0 cells at 12.5 uM after 72 hrs by spectrophotometry relative to control; type: functional
Outline: (§4)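 Cells were seeded at 5.0 × 10⁴ cells/well, adhered for 24 h, then treated with compound for 72 h. After a PBS wash, cells were lysed in 1 M NaOH at 100 °C for 30 min to solubilize melanin. Lysate absorbance at 405 nm served as the intracellular melanin index, expressed as % of DMSO control. Experiments were done twice.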

B16-F0 [6] = assay: Intracellular melanogenesis-stimulating activity in mouse B16F0 cells at 50 uM after 72 hrs by spectrophotometry relative to control; type: functional; outline: as §4
B16-F0 [7] = assay: Induction of melanogenesis-stimulating activity in mouse B16F0 cells assessed as increase in TRP-1 protein expression at 3.1 to 12.5 uM after 72 hrs by Western blotting analysis; type: functional, cell-based; outline: as §1
B16-F0 [8] = assay: Induction of melanogenesis-stimulating activity in mouse B16F0 cells assessed as increase in MITF protein expression at 3.1 to 12.5 uM after 72 hrs by Western blotting analysis; type: functional, cell-based; outline: as §1
B16-F0 [9] = assay: Extracellular melanogenesis-stimulating activity in mouse B16F0 cells at 50 uM after 72 hrs by spectrophotometry relative to control; type: functional; outline: as §3
B16-F0 [10] = assay: Induction of melanogenesis-stimulating activity in mouse B16F0 cells assessed as increase in TRP-2 protein expression at 3.1 to 12.5 uM after 72 hrs by Western blotting analysis; type: functional, cell-based; outline: as §1
B16-F0 [11] = assay: Induction of melanogenesis-stimulating activity in mouse B16F0 cells assessed as increase in tyrosinase protein expression at 3.1 to 12.5 uM after 72 hrs by Western blotting analysis; type: functional, cell-based; outline: as §1
[12] = Cytotoxicity against mouse B16F0 cells assessed as cell viability at 50 uM after 72 hrs by MTT assay; type: cell-based; details: read-out: Activity; outline: as §2
B16-F0 [13] = assay: Intracellular melanogenesis-stimulating activity in mouse B16F0 cells at 25 uM after 72 hrs by spectrophotometry relative to control; type: functional; outline: as §4
B16-F0 [14] = assay: Extracellular melanogenesis-stimulating activity in mouse B16F0 cells at 25 uM after 72 hrs by spectrophotometry relative to control; type: functional; outline: as §3
B16-F0 [15] = assay: Intracellular melanogenesis-stimulating activity in mouse B16F0 cells at 10 uM after 72 hrs by spectrophotometry relative to control; type: functional
B16-F0 [16] = assay: Intracellular melanogenesis-stimulating activity in mouse B16F0 cells at 200 uM after 72 hrs by spectrophotometry relative to control; type: functional
[17] = Cytotoxicity against mouse B16F0 cells assessed as cell viability at 10 uM after 72 hrs by MTT assay; type: cell-based; details: read-out: Activity; outline: as §2
[18] = Cytotoxicity against mouse B16F0 cells assessed as cell viability at 100 uM after 72 hrs by MTT assay; type: cell-based; details: read-out: Activity; outline: as §2
[19] = Cytotoxicity against mouse B16F0 cells assessed as cell viability at 200 uM after 72 hrs by MTT assay; type: cell-based; details: read-out: Activity; outline: as §2
B16-F0 [20] = assay: Intracellular melanogenesis-stimulating activity in mouse B16F0 cells after 72 hrs by spectrophotometry relative to control; type: functional, cell-based; outline: as §4
B16-F0 [21] = assay: Extracellular melanogenesis-stimulating activity in mouse B16F0 cells at 200 uM after 72 hrs by spectrophotometry relative to control; type: functional; outline: as §3
B16-F0 [22] = assay: Extracellular melanogenesis-stimulating activity in mouse B16F0 cells at 10 uM after 72 hrs by spectrophotometry relative to control; type: functional; outline: as §3
B16-F0 [23] = assay: Extracellular melanogenesis-stimulating activity in mouse B16F0 cells at 100 uM after 72 hrs by spectrophotometry relative to control; type: functional; outline: as §3
B16-F0 [24] = assay: Intracellular melanogenesis-stimulating activity in mouse B16F0 cells at 100 uM after 72 hrs by spectrophotometry relative to control; type: functional
B16-F0 [25] = assay: Intracellular melanogenesis-stimulating activity in mouse B16F0 cells at 6.25 uM after 72 hrs by spectrophotometry relative to control; type: functional; outline: as §4
[26] = Cytotoxicity against mouse B16F0 cells assessed as cell viability at 6.25 uM after 72 hrs by MTT assay; type: cell-based; details: read-out: Activity; outline: as §2
B16-F0 [27] = assay: Extracellular melanogenesis-stimulating activity in mouse B16F0 cells at 6.25 uM after 72 hrs by spectrophotometry relative to control; type: functional; outline: as §3
B16-F0 [28] = assay: Induction of melanogenesis-stimulating activity in mouse B16F0 cells assessed as increase in p38-MAPK protein expression after 72 hrs by Western blotting analysis; type: functional, cell-based; outline: as §1
B16-F0 [29] = assay: Induction of melanogenesis-stimulating activity in mouse B16F0 cells assessed as increase in MITF protein expression after 72 hrs by Western blotting analysis; type: functional, cell-based; outline: as §1
B16-F0 [30] = assay: Induction of melanogenesis-stimulating activity in mouse B16F0 cells assessed as increase in TRP-2 protein expression after 72 hrs by Western blotting analysis; type: functional, cell-based; outline: as §1
B16-F0 [31] = assay: Induction of melanogenesis-stimulating activity in mouse B16F0 cells assessed as increase in p-p38 MAPK level after 72 hrs by Western blotting analysis; type: functional, cell-based; outline: as §1
B16-F0 [32] = assay: Induction of melanogenesis-stimulating activity in mouse B16F0 cells assessed as increase in tyrosinase protein expression after 72 hrs by Western blotting analysis; type: functional, cell-based; outline: as §1
B16-F0 [33] = assay: Induction of melanogenesis-stimulating activity in mouse B16F0 cells assessed as increase in TRP-1 protein expression after 72 hrs by Western blotting analysis; type: functional, cell-based; outline: as §1

Structure (SMILES)	viability at 72 h, 12.5 µM [2] [%]	viability at 72 h, 25 µM [3] [%]	Activity (B16-F0 [4]) [%]	Activity (B16-F0 [5]) [%]	Activity (B16-F0 [13]) [%]	Activity (B16-F0 [14]) [%]	Activity (B16-F0 [25]) [%]	viability at 72 h, 6.25 µM [26] [%]	Activity (B16-F0 [27]) [%]	further results
COc1c(-c2ccc(O)c(O)c2)oc2cc(O)cc(O)c2c1=O [3-O-METHYLQUERCETIN]	98.2	88.1	124.1	137	146.5	130.8	–	–	–	Activity (B16-F0 [1]): inactive; Activity (B16-F0 [6]): 157.3%; Activity (B16-F0 [7]): Active; Activity (B16-F0 [8]): inactive; Activity (B16-F0 [9]): 224.9%; Activity (B16-F0 [10]): Active; Activity (B16-F0 [11]): Active; viability at 72 h, 50 µM [12]: 74.4%
O=c1c(O[C@@H]2O[C@H](CO)[C@@H](O[C@@H]3O[C@H](CO)[C@@H](O)[C@H](O)[C@H]3O)[C@H](O)[C@H]2O)c(-c2ccc(O[C@@H]3O[C@H](CO)[C@@H](O)[C@H](O)[C@H]3O)c(O)c2)oc2cc(O)cc(O)c12	–	–	–	–	–	–	–	–	–	Activity (B16-F0 [15]): 137%; Activity (B16-F0 [16]): 190.5%; viability at 72 h, 10 µM [17]: 90%; viability at 72 h, 100 µM [18]: 86.8%; viability at 72 h, 200 µM [19]: 74.8%; Activity (B16-F0 [20]): Dose-dependent effect; Activity (B16-F0 [21]): 125.5%; Activity (B16-F0 [22]): 99.7%; Activity (B16-F0 [23]): 116%; Activity (B16-F0 [24]): 151.5%
COc1cc(O)c2c(=O)c(O)c(-c3ccc(O)c(O)c3)oc2c1 [RHAMNETIN]	99.4	91.6	105.2	87.6	75.8	114.3	102.4	92.7	105.5	–
COc1ccc(-c2oc3cc(O)cc(O)c3c(=O)c2O)cc1O [TAMARIXETIN]	103	101	95.1	133.5	106.9	97.9	125.6	104	97.5	–
CC(=O)OC[C@H]1O[C@@H](Oc2c(-c3ccc(O)c(O)c3)oc3cc(O)cc(O)c3c2=O)[C@H](OC(C)=O)[C@@H](OC(C)=O)[C@@H]1OC(C)=O	114	102	89.3	122.4	121.4	101.5	–	–	–	Activity (B16-F0 [6]): 148.4%; Activity (B16-F0 [9]): 96.1%; viability at 72 h, 50 µM [12]: 104%
O=c1c(O[C@@H]2O[C@H](CO)[C@@H](O[C@@H]3O[C@H](CO)[C@@H](O)[C@H](O)[C@H]3O)[C@H](O)[C@H]2O)c(-c2ccc(O)c(O)c2)oc2cc(O)cc(O)c12	–	–	–	–	–	–	–	–	–	Activity (B16-F0 [15]): 102.6%; Activity (B16-F0 [16]): 176%; viability at 72 h, 10 µM [17]: 99.6%; viability at 72 h, 100 µM [18]: 93.2%; viability at 72 h, 200 µM [19]: 81.1%; Activity (B16-F0 [20]): Dose-dependent effect; Activity (B16-F0 [21]): 85.2%; Activity (B16-F0 [22]): 83.3%; Activity (B16-F0 [23]): 91%; Activity (B16-F0 [24]): 126.8%
COc1cc(O)c2c(=O)c(O)c(-c3ccc(OC)c(O)c3)oc2c1 [OMBUINE]	101	101	98	106.1	100.5	100.1	110.2	99.7	100.5	–
O=c1c(O[C@@H]2O[C@H](CO)[C@@H](O)[C@H](O)[C@H]2O)c(-c2ccc(O)c(O)c2)oc2cc(O)cc(O)c12 [ISOQUERCETIN]	–	–	–	–	–	–	–	–	–	Activity (B16-F0 [15]): 116.3%; Activity (B16-F0 [16]): 206.9%; viability at 72 h, 10 µM [17]: 105%; viability at 72 h, 100 µM [18]: 80.9%; viability at 72 h, 200 µM [19]: 68.4%; Activity (B16-F0 [20]): Dose-dependent effect; Activity (B16-F0 [21]): 86.1%; Activity (B16-F0 [22]): 91%; Activity (B16-F0 [23]): 85.1%; Activity (B16-F0 [24]): 157.1%
COc1cc(O)c2c(=O)c(OC)c(-c3ccc(O)c(O)c3)oc2c1	60.4	54.1	304.3	171.2	187.6	265.5	134	80.4	222.8	–
COc1cc(O)c2c(=O)c(OC)c(-c3ccc(OC)c(O)c3)oc2c1 [AYANIN]	102	90.2	228	181.4	203.4	298.7	127.7	95.3	225.5	Activity (B16-F0 [28]): inactive; Activity (B16-F0 [29]): Dose-dependent effect; Activity (B16-F0 [30]): Dose-dependent effect; Activity (B16-F0 [31]): Dose-dependent effect; Activity (B16-F0 [32]): Dose-dependent effect; Activity (B16-F0 [33]): Dose-dependent effect
CC(=O)Oc1c(-c2ccc(O)c(O)c2)oc2cc(O)cc(O)c2c1=O	110	120	87.6	99	114.3	102.6	–	–	–	Activity (B16-F0 [6]): 104.6%; Activity (B16-F0 [9]): 126.6%; viability at 72 h, 50 µM [12]: 110%
